According to ChEMBL document CHEMBL4813967, “Tackling resistance in chronic myeloid leukemia: Novel cell death modulators with improved efficacy” (Eur J Med Chem, 2021):
Calls of active or inactive are those of the source. The calls are words filed in the database; no cut-off is given here.

Experiments:
[1] = system: K562; assay: Induction of cell sensitization to imatinib in imatinib-resistant human K562 cells assessed as cell death at 10 uM incubated for 72 hrs in presence of 1 uM imatinib by PI staining based flow cytometry (reference value: 19%); format: functional
[2] = system: K562; assay: Induction of cell sensitization to imatinib in imatinib-resistant human K562 cells assessed as cell death at 1.75 uM incubated for 72 hrs in presence of 1 uM imatinib by PI staining based flow cytometry (reference value: 19%); format: functional
[3] = system: K562; assay: Induction of cell sensitization to imatinib in imatinib-resistant human K562 cells assessed as cell death at 5 uM incubated for 72 hrs in presence of 1 uM imatinib by PI staining based flow cytometry (reference value: 19%); format: functional
[4] = system: K562; assay: Induction of cell sensitization to imatinib in imatinib-resistant human K562 cells assessed as cell death at >10 uM incubated for 72 hrs in presence of 1 uM imatinib by PI staining based flow cytometry; format: functional; conditions: dose microM >10, time 72.0 hrs
In short: (§1)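 K562-resistant cells, a doxorubicin-resistant K562 subclone (KD225), grown in RPMI 1640 with 10% FCS. Seeded 2×10^5/well and exposed 72 h to compound alone or with 1 µM imatinib. PI/Triton X-100 staining 2 h at 4 °C; flow cytometry scoring sub-G1 nuclei as dead cells. DMSO vehicle (≤0.1%) controls. Mean ± SEM of ≥3 experiments.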

[5] = target: T1, Peroxisome proliferator-activated receptor gamma (Homo sapiens, UniProt P37231); assay: Agonist activity at Gal4-fused human PPARgamma transfected in African green monkey COS7 cells co-transfected with pGal5-TK-pGL3 and pRenilla-CMV assessed as receptor transactivation at 10 uM incubated for 39 hrs by dual luciferase reporter gene assay relative to piaglitazone; format: cell-based; conditions: COS-7, human, read-out: max activation
T1 sequence (P37231 whole entry): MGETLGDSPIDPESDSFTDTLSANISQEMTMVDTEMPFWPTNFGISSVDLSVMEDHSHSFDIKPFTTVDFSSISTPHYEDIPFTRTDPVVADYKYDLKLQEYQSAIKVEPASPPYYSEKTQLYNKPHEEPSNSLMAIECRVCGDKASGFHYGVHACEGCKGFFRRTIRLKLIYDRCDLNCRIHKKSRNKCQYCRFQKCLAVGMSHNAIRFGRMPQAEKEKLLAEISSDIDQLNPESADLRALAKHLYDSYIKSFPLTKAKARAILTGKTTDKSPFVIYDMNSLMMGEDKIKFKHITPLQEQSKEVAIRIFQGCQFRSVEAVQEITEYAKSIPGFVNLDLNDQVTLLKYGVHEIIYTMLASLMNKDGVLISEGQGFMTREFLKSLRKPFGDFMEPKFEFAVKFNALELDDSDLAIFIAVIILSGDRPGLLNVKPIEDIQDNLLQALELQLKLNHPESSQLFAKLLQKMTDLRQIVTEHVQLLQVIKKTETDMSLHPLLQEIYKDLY
In short: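 COS-7 cells (10^4/well, triplicates) grown 24 h, then transiently transfected with pGal5-TK-pGL3 (90 ng), pGal4-hPPARγDEF (9 ng) and pRenilla-CMV (3 ng). Compound added 7 h later, incubation 39 h. Cells lysed by freezing at -80 °C overnight plus lysis buffer. Firefly luciferase normalised to Renilla. Activity at 10 µM expressed relative to pioglitazone at 10 µM (100%). Mean ± SD of ≥3 experiments.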

[6] = system: K562; assay: Cytotoxicity against imatinib-resistant human K562 cells assessed as cell death at 5 uM incubated for 72 hrs by propidium iodide staining based flow cytometry; conditions: k562, 72 h; in short: as §1
[7] = system: COS-7; assay: Cytotoxicity against African green monkey COS7 cells assessed as cell viability at 10 uM incubated for 72 hrs by MTT assay; format: cell-based; conditions: chlorocebus aethiops, cos-7, 72 h
In short: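 COS-7 cells in DMEM with 10% FCS and L-glutamine, no antibiotics or phenol red. Seeded 2×10^3/well in triplicate, grown 24 h, then compound added at 10 µM final and incubated 72 h. Modified MTT (tetrazolium) metabolic-activity readout by absorbance. DMSO control set to 100%; DMSO ≤0.1%. Mean + SD of ≥3 experiments, triplicate determinations.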

[8] = Cytotoxicity against human HS5 cells assessed as cell death at 5 uM incubated for 72 hrs by PI staining based flow cytometry; conditions: hs5, 72 h
In short: (§2)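 HS-5 stromal cells in DMEM with 10% FCS, 5% CO2, 37 °C. Seeded 0.5×10^5/well, given compound (5 µM) alone or with imatinib, and incubated 72 h. Cells stained with PI/Triton X-100 for 2 h at 4 °C. Dead cells counted by flow cytometry as sub-G1 nuclei. DMSO vehicle control included.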

[9] = Cytotoxicity against human HS5 cells assessed as cell death at 5 uM incubated for 72 hrs in presence of imatinib by PI staining based flow cytometry; conditions: hs5, 72 h; in short: as §2
[10] = Modulation of STAT5 expression in imatinib-resistant human K562 cells assessed as STAT5 level at 5 uM measured after 6 hrs by Jess Simple Western immunoassay (reference value: 100%); format: functional
In short: (§3)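 K562-resistant (doxorubicin-resistant KD225) cells treated 6 h with compound at 5 µM, alone or with 1 µM imatinib, against a DMSO control. Total protein extracts analysed by capillary Jess Simple Western. STAT5 antibody 10 µg/ml with 0.2 mg/ml lysate; pSTAT5 (Y694/699) antibody 20 µg/ml with 2 mg/ml lysate. GAPDH (0.4 µg/ml) as loading reference; HRP anti-rabbit secondary.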

[11] = target: T2, Signal transducer and activator of transcription 5A (Homo sapiens) (UniProt P42229); assay: Inhibition of STAT5 phosphorylation at Y694/699 residue in imatinib-resistant human K562 cells assessed as phosphorylated STAT5 level at 5 uM incubated for 6 hrs in presence of imatinib by Jess Simple Western immunoassay (reference value: 100%); format: cell-based; set-up: scale not given: the % may be the effect or the level left
T2 sequence (whole entry): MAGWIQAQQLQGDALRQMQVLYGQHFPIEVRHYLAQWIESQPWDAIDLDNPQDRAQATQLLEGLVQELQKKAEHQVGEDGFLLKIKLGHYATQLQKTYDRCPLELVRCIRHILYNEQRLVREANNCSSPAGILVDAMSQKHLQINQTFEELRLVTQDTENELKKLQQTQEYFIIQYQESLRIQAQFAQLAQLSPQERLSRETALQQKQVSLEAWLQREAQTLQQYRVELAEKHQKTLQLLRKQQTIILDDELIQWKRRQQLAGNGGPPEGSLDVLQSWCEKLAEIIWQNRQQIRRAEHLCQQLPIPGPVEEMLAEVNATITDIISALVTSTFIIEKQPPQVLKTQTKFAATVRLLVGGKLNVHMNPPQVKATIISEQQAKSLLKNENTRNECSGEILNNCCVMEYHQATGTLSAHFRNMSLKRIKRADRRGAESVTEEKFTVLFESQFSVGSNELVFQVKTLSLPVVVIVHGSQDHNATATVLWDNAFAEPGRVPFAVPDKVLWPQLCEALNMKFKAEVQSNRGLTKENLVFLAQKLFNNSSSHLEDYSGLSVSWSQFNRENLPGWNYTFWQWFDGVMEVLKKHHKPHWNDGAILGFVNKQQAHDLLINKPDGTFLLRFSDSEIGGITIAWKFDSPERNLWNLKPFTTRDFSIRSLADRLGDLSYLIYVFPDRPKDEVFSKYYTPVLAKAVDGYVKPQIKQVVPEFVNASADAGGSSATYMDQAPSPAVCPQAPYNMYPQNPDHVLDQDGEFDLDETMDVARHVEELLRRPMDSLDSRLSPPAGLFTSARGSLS

[12] = target: T2, Signal transducer and activator of transcription 5A (Homo sapiens); assay: Inhibition of STAT5 phosphorylation at Y694/699 residue in imatinib-resistant human K562 cells assessed as phosphorylated STAT5 level at 5 uM incubated for 6 hrs by Jess Simple Western immunoassay (reference value: 100%); format: cell-based; set-up: scale not given: the % may be the effect or the level left; in short: as §3
[13] = Modulation of STAT5 expression in imatinib-resistant human K562 cells assessed as STAT5 level at 5 uM measured after 6 hrs in presence of imatinib by Jess Simple Western immunoassay (reference value: 100%); format: functional
[14] = system: COS-7; assay: Cytotoxicity against African green monkey COS7 cells assessed as cell viability at 10 uM incubated for 72 hrs by MTT assay; conditions: chlorocebus aethiops, cos-7, 72 h

SMILES	Activity [1] [%]	Activity [2] [%]	Activity [3] [%]	Activity [4]	Emax at 10 µM [5] [%]	Activity [6]	Activity [7]	Activity [8]	Activity [9]	Activity [10] [%]	Activity [11] [%]	Activity [12] [%]	Activity [13] [%]	Activity [14]
CCCc1nc2c(C)cc(-c3nc4ccccc4n3C)cc2n1Cc1ccc(-c2ccccc2C(N)=O)cc1	89	41	76	–	–	–	–	–	–	–	–	–	–	–
CCc1ccc(CCOc2ccc(CC3SC(=O)NC3=O)cc2)nc1 (configuration not stated)	–	–	–	inactive	–	–	–	–	–	–	–	–	–	–
CCCc1nc2c(C)cc(-c3nc4ccccc4n3C)cc2n1Cc1ccc(-c2ccccc2C(=O)O)cc1 [TELMISARTAN]	63	21	57	–	59.8	–	–	–	–	–	–	–	–	–
CCCc1nc2c(Br)cccc2n1Cc1ccc(-c2ccccc2C(=O)OC)cc1	66	–	26	–	11.6	<= 20%	Non-Toxic	Non-Toxic	Non-Toxic	103	27	89	116	Non-Toxic
CCCc1nc2ccccc2n1Cc1ccc(-c2ccccc2C#N)cc1	>85	–	50	–	64.5	<= 20%	Non-Toxic	Non-Toxic	Non-Toxic	98	3	78	96	Non-Toxic
